pIC50: −log10 of the molar value.
Columns and labels:
[1] = molecular target: Glutamate [NMDA] receptor; assay: In vitro inhibitory activity against [3H]-TCP binding to PCP receptor in guinea pig brain membrane homogenates; type: cell membranes, Cavia porcellus
Procedure, shortened: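 Displacement of 1.8 nM [3H]TCP (100 Ci/mmol) from guinea pig brain membranes (800 μg protein/mL, 50 mM Tris-HCl pH 7.4). Incubation 45 min at room temperature. Nonspecific binding defined by 10 μM PCP. Vacuum filtration on glass-fiber filters, two washes, scintillation counting. IC50 interpolated from semilog displacement curves.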

[2] = molecular target: Glutamate [NMDA] receptor; assay: (§1) In vitro inhibitory activity against [3H](+)-MK-801 binding to PCP receptor in guinea pig brain membrane homogenates; type: cell membranes, Cavia porcellus
Procedure, shortened: (§2)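 [3H](+)-MK-801 (97 Ci/mmol) at 1 nM final with guinea pig brain membranes at 150 μg protein/mL. Assay and filtration buffer was 5 mM Tris-HCl pH 7.4. Incubation 4 h at 25 °C. Nonspecific binding measured with 10 μM TCP or MK-801. Bound ligand collected by glass-fiber filtration and counted by scintillation. IC50 taken from displacement curves.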

[3] = molecular target: Glutamate [NMDA] receptor; assay: as §1; type: cell membranes, Cavia porcellus; procedure, shortened: as §2; remark: listed apart in the source
[4] = molecular target: sigma receptor (guinea pig); assay: In vitro inhibitory activity against [3H]- (+)-3-PPP binding to sigma receptor in guinea pig brain membrane homogenates

Structure (SMILES) | pIC50 [1] | pIC50 [2] | other results
N=C(NC1C2CC3CC(C2)CC1C3)NC1C2CC3CC(C2)CC1C3 (stereo not drawn) | < 5.00 | – | –
N=C(NC12CC3CC(CC(C3)C1)C2)NC12CC3CC(CC(C3)C1)C2 | < 5.00 | – | –
CCCCCCCCN=C(NC1CCCCC1)NC1CCCCC1 | – | < 5.00 | –
CCCCNC(=N)NCCCC | 4.31 | – | –
NC1=Nc2ccccc2-c2ccccc2N1 | – | < 5.00 | –
CC(C)c1cccc(NC(=N)Nc2cccc(C(C)C)c2)c1 | – | 6.30 | –
N=C(Nc1ccccc1I)Nc1ccccc1/C=C/c1ccccc1 | – | < 5.00 | –
N=C(Nc1ccccc1/C=C/c1ccccc1)NC12CC3CC(CC(C3)C1)C2 | – | 5.46 | –
Cc1ccccc1NC(=N)Nc1ccccc1C [DITOLYLGUANIDINE] | 5.11 | 4.97 | –
Cc1ccccc1N=C(N)Nc1ccccc1I | 5.69 | – | –
CC(C)c1ccc(NC(=N)Nc2ccc(C(C)C)cc2)cc1 | – | 4.57 | –
N=C(Nc1ccccc1/C=C/c1c(F)c(F)c(F)c(F)c1F)NC12CC3CC(CC(C3)C1)C2 | – | < 5.00 | –
CC(C)c1ccccc1N=C(N)Nc1ccccc1C(C)C | – | 6.56 | –
CC(=O)[C@H]1CCC2C3CC=C4CC(/N=C(\N)Nc5ccccc5C)CC[C@]4(C)C3CC[C@@]21C (stereo partly drawn) | – | < 5.00 | –
Cc1ccccc1NC(N)=Nc1ccccc1[N+](=O)[O-] | 5.68 | – | –
NC(=NC1CCCCC1)NC1CCCCC1 | < 5.00 | – | –
Cc1ccccc1/N=C(/N)Nc1cccc(O)c1 | 5.60 | – | –
Cc1ccccc1/N=C(\N)NC12CC3CC(C)(CC(C)(C3)C1)C2 | – | 5.70 | –
ONC(=NC1CCCCC1)NC1CCCCC1 | < 5.00 | – | –
N=C(NC1CC2CCC1C2)NC1CC2CCC1C2 (stereo not drawn) [listing 1 of 2 here] | – | < 5.00 | –
N=C(Nc1ccccc1I)NC1CC2CCC1C2 (stereo not drawn) | – | < 5.00 | pIC50 [3]: < 5.00
Cc1ccccc1/N=C(\N)NC1C2CC3CC(C2)CC1C3 (stereo not drawn) | – | < 5.00 | –
N=C(Nc1cccc2ccccc12)Nc1cccc2ccccc12 | – | 6.87 | –
CC12CC3CC(C)(C1)CC(/N=C(\N)Nc1ccccc1I)(C3)C2 | – | 5.40 | –
N=C(NC1CC2CCC1C2)NC1CC2CCC1C2 (stereo not drawn) [listing 2 of 2 here] | – | 5.30 | –

Structure (SMILES) | pIC50 [1] | pIC50 [2] | other results
N=C(Nc1ccccc1C(F)(F)F)Nc1ccccc1C(F)(F)F | 5.38 | – | –
Cc1ccccc1/N=C(/N)Nc1ccc([N+](=O)[O-])cc1C | 5.24 | – | –
Cc1ccccc1NC(N)=NC1CC2CCC1C2 (stereo not drawn) | – | < 5.00 | pIC50 [3]: < 5.00
Cc1ccccc1NC(N)=NC1CC2CCC1(C)C2(C)C (stereo not drawn) | – | 5.30 | –
Cc1cc([N+](=O)[O-])ccc1NC(=N)Nc1ccc([N+](=O)[O-])cc1C | 5.37 | – | –
NC(=Nc1ccc(Br)cc1)Nc1ccc(Br)cc1 | 4.47 | – | –
NC(=Nc1ccccc1I)NC12CC3CC(CC(C3)C1)C2 | – | < 5.00 | –
NC1=Nc2ccccc2CN1c1ccccc1 | < 5.00 | – | –
Cc1cc(N)ccc1N=C(N)Nc1cccc(O)c1 | – | < 5.00 | –
CNC(=N)NC | < 5.00 | – | –
N=C(Nc1ccccc1/C=C/c1ccccc1)NC1C2CC3CC(C2)CC1C3 (stereo not drawn) | – | < 5.00 | –
CC(C)(C)/N=C(\N)Nc1ccccc1I | – | < 5.02 | –
Cc1cccc(NC(=N)Nc2cccc(C)c2)c1 | 6.43 | 6.48 | –
Cc1ccccc1N=C(N)NC1CCCCC1 | < 5.00 | 5.00 | –
Cc1cc(Br)ccc1N=C(N)Nc1ccc(Br)cc1C | < 5.00 | – | –
NC(=Nc1ccccc1I)Nc1ccccc1I | 6.68 | 6.62 | –
Cc1ccccc1N/C(N)=N/C1CC[C@@]2(C)C(=CCC3C2CC[C@@]2(C)C3CC[C@@H]2C(C)CCCC(C)C)C1 (stereo partly drawn) | – | < 5.00 | –
N=C(N)N(c1ccccc1)c1ccccc1 | – | – | pIC50 [4]: < 4.00
N/C(=N\c1ccccc1[N+](=O)[O-])NC12CC3CC(CC(C3)C1)C2 | – | < 5.00 | –
Cc1ccccc1/N=C(\N)NC12CC3CC(CC(C3)C1)C2 | 4.49 | – | –
NC1=Nc2cccc3cccc(c23)N1 | – | – | pIC50 [3]: < 5.00
Cc1ccc(N=C(N)Nc2ccc(C)cc2)cc1 | 4.51 | 4.88 | –
CC12CC3CC(C)(C1)CC(/N=C(\N)Nc1ccccc1/C=C/c1ccccc1)(C3)C2 | – | < 5.00 | –
Cc1ccccc1/N=C(/N)Nc1c(C)cccc1C | 5.72 | – | –
N=C1N(c2ccccc2)CCN1c1ccccc1 | – | < 5.00 | –

Structure (SMILES) | pIC50 [1] | pIC50 [2] | other results
N=C(NC1C[C@H]1c1ccccc1)NC12CC3CC(CC(C3)C1)C2 (stereo partly drawn) | – | < 5.00 | –
CC(C)(C)c1ccccc1N=C(N)Nc1ccccc1C(C)(C)C | – | 4.42 | –
CCCc1cccc(NC(=N)Nc2cccc(CCC)c2)c1 | – | 5.68 | –
Cc1ccccc1/N=C(/N)Nc1ccc(N)cc1C | 5.36 | – | –
CCc1cccc(NC(=N)Nc2cccc(CC)c2)c1 | 7.09 | 6.77 | –
CC1(C)C2CCC1(C)C(/N=C(\N)Nc1ccccc1I)C2 (stereo not drawn) | – | < 5.00 | –
CCc1ccccc1N=C(N)Nc1ccccc1CC | 6.45 | 6.09 | –
N=C(NC1CCCCC1)NC12CC3CC(CC(C3)C1)C2 | < 5.00 | – | –
NC1=NCCN1c1ccccc1 | < 5.00 | – | –
Cc1cc([N+](=O)[O-])ccc1NC(N)=Nc1cccc(O)c1 | 4.43 | – | –
N=C(Nc1ccccc1CCc1ccccc1)NC12CC3CC(CC(C3)C1)C2 | – | < 5.00 | –
Cc1ccccc1/N=C(/N)Nc1ccccc1/C=C/c1ccccc1 | – | < 5.00 | –
Cc1cccc(C)c1N=C(N)Nc1c(C)cccc1C | 4.49 | – | –
NC(=Nc1ccccc1-c1ccccc1)Nc1ccccc1-c1ccccc1 | – | < 5.00 | –
N=C(Nc1ccccc1I)NC1C2CC3CC(C2)CC1C3 (stereo not drawn) | – | < 5.00 | –
CCc1ccc(NC(=N)Nc2ccc(CC)cc2)cc1 | – | 4.99 | –
Cc1ccccc1N=C(N)Nc1ccccc1N | 4.92 | – | –
N=C(Nc1ccccc1)Nc1ccccc1 | 5.46 | – | –
CN=C(NC1CCCCC1)NC1CCCCC1 | < 5.00 | – | pIC50 [3]: < 5.00
Cc1cc(N)ccc1NC(=N)Nc1ccc(N)cc1C | < 4.00 | – | –
N=C(NCc1ccccc1)NCc1ccccc1 | 5.17 | – | –
NC(=Nc1ccccc1-c1ccccc1)Nc1cccc2ccccc12 | – | < 5.00 | –
NC(=Nc1ccccc1-c1ccccc1)NC12CC3CC(CC(C3)C1)C2 | – | < 5.00 | –
